Measurements: ChEMBL document CHEMBL5108018, “Discovery of MDM2-p53 and MDM4-p53 protein-protein interactions small molecule dual inhibitors” (Eur J Med Chem, 2022)
Blank lines part the entries; values can stand above or below the molecule they belong to. Calls of active or inactive are those of the source. No cut-off for these calls is given here.

Columns and labels:
[1] = tested on: LNCaP; test: Antiproliferative activity against human LNCaP cells harboring wild type p53 overexpressing MDM2/4 assessed as inhibition of cell growth incubated for 96 hrs by MTS assay; assay type: functional, cell-based
Outline: (§1)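 MTS viability: cells seeded 1×10^4/well (HCT116), 3×10^3/well (SJSA-1, LNCaP), 5×10^3/well (MCF-7), treated ~24 h after plating with DMSO-stock compounds serially diluted in medium (final DMSO ≤0.1%). Ten or more concentrations over 1–100 µM, duplicates, ≥3 independent runs. Exposure 48 h (HCT116), 72 h (MCF-7), 96 h (SJSA-1, LNCaP). MTS 0.5 mg/mL added for 15–30 min, A490. IC50 from four-parameter variable-slope fit.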

[2] = tested on: HCT-116; test: Antiproliferative activity against human HCT-116 cells harboring wild type p53 overexpressing MDM2 assessed as inhibition of cell growth incubated for 48 hrs by MTS assay; assay type: functional, cell-based; details: HCT-116, 48 h; outline: as §1
[3] = tested on: MCF7; test: Antiproliferative activity against human MCF7 cells harboring wild type p53 overexpressing MDM2/4 assessed as inhibition of cell growth incubated for 72 hrs by MTS assay; assay type: functional, cell-based; details: MCF7, 72 h; outline: as §1
[4] = tested on: SJSA-1; test: Induction of cell cycle arrest in human SJSA-1 cells assessed as accumulation of cells at G0/G1 phase at 10 uM incubated for 96 hrs by RNaseA/PI staining based flow cytometry analysis (reference value: 50.93 %); assay type: functional
[5] = tested on: SJSA-1; test: Induction of cell cycle arrest in human SJSA-1 cells assessed as accumulation of cells at S phase at 15 uM incubated for 96 hrs by RNaseA/PI staining based flow cytometry analysis (reference value: 30.25 %); assay type: functional
[6] = tested on: SJSA-1; test: Induction of apoptosis in human SJSA-1 cells assessed as viable cells at 15 uM incubated for 96 hrs by Annexin V-FITC/7-AAD staining based flow cytometric analysis (reference value: 94.3%); assay type: functional; details: read-out: Activity
[7] = tested on: SJSA-1; test: Induction of cell cycle arrest in human SJSA-1 cells assessed as accumulation of cells at G2/M phase at 10 uM incubated for 96 hrs by RNaseA/PI staining based flow cytometry analysis (reference value: 18.82 %); assay type: functional
[8] = tested on: SJSA-1; test: Induction of apoptosis in human SJSA-1 cells assessed as late apoptotic cells at 15 uM incubated for 96 hrs by Annexin V-FITC/7-AAD staining based flow cytometric analysis (reference value: 3.7%); assay type: functional
[9] = tested on: SJSA-1; test: Induction of cell cycle arrest in human SJSA-1 cells assessed as accumulation of cells at S phase at 10 uM incubated for 96 hrs by RNaseA/PI staining based flow cytometry analysis (reference value: 30.25 %); assay type: functional
[10] = tested on: SJSA-1; test: Induction of apoptosis in human SJSA-1 cells assessed as early apoptotic cells at 15 uM incubated for 96 hrs by Annexin V-FITC/7-AAD staining based flow cytometric analysis (reference value: 1.9%); assay type: functional
[11] = tested on: SJSA-1; test: Induction of apoptosis in human SJSA-1 cells assessed as viable cells at 10 uM incubated for 96 hrs by Annexin V-FITC/7-AAD staining based flow cytometric analysis (reference value: 94.3%); assay type: functional; details: read-out: Activity
[12] = tested on: SJSA-1; test: Induction of cell death in human SJSA-1 cells assessed as loss of cell volume at 1.5 times IC50 incubated for 96 hrs by bright field microscopic analysis; assay type: functional, cell-based
Outline: (§2)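 Brightfield microscopy of SJSA-1 cell morphology after 96 h with DMSO vehicle or compound.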

[13] = tested on: SJSA-1; test: Induction of cell cycle arrest in human SJSA-1 cells assessed as accumulation of cells at G2/M phase at 15 uM incubated for 96 hrs by RNaseA/PI staining based flow cytometry analysis (reference value: 18.82 %); assay type: functional
[14] = tested on: HEK-293T; test: Cytotoxicity against HEK293T cells assessed as reduction in cell viability at 15 uM incubated for 96 hrs by MTS assay; assay type: toxicity, cell-based; details: human
Outline: (§3)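 Single-concentration MTS viability with DMSO vehicle control (final ≤0.1%) run in parallel. HEK293T: 3×10^3 cells/well, 15 µM for 96 h. HCT116 p53(-/-): 20 µM for 48 h. Compound added ~24 h after plating; MTS 0.5 mg/mL in fresh medium for 15–30 min, A490. Mean ± SD of three independent experiments, one-way ANOVA with Bonferroni test.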

[15] = tested on: SJSA-1; test: Induction of apoptosis in human SJSA-1 cells assessed as late apoptotic cells at 10 uM incubated for 96 hrs by Annexin V-FITC/7-AAD staining based flow cytometric analysis (reference value: 3.7%); assay type: functional
[16] = tested on: SJSA-1; test: Induction of cell cycle arrest in human SJSA-1 cells assessed as accumulation of cells at G0/G1 phase at 15 uM incubated for 96 hrs by RNaseA/PI staining based flow cytometry analysis (reference value: 50.93 %); assay type: functional
[17] = tested on: SJSA-1; test: Induction of cell death in human SJSA-1 cells assessed as reduction in cell growth at IC50 incubated for 96 hrs by bright field microscopic analysis; assay type: functional, cell-based; outline: as §2
[18] = Antiproliferative activity against human HCT116-p53-null cells assessed as reduction in cell viability at 20 uM incubated for 48 hrs by MTS assay; assay type: functional; outline: as §3
[19] = tested on: SJSA-1; test: Antiproliferative activity against human SJSA-1 cells harboring wild type p53 overexpressing MDM2/4 assessed as inhibition of cell growth incubated for 96 hrs by MTS assay; assay type: functional, cell-based; details: SJSA-1, 96 h; outline: as §1
[20] = tested on: SJSA-1; test: Induction of apoptosis in human SJSA-1 cells assessed as early apoptotic cells at 10 uM incubated for 96 hrs by Annexin V-FITC/7-AAD staining based flow cytometric analysis (reference value: 1.9%); assay type: functional
[21] = tested on: SJSA-1; test: Induction of cell cycle arrest in human SJSA-1 cells assessed as accumulation of cells at G2/M phase at 15 uM incubated for 96 hrs by RNaseA/PI staining based flow cytometry analysis (reference value: 17.24 %); assay type: functional
[22] = tested on: SJSA-1; test: Induction of cell cycle arrest in human SJSA-1 cells assessed as accumulation of cells at G2/M phase at 22.5 uM incubated for 96 hrs by RNaseA/PI staining based flow cytometry analysis (reference value: 17.24 %); assay type: functional
[23] = tested on: SJSA-1; test: Induction of cell cycle arrest in human SJSA-1 cells assessed as accumulation of cells at S phase at 15 uM incubated for 96 hrs by RNaseA/PI staining based flow cytometry analysis (reference value: 25.88 %); assay type: functional
[24] = tested on: HEK-293T; test: Cytotoxicity against HEK293T cells assessed as reduction in cell viability at 15 uM incubated for 96 hrs by MTS assay relative to control; assay type: toxicity, cell-based; details: human; outline: as §3
[25] = tested on: SJSA-1; test: Induction of apoptosis in human SJSA-1 cells assessed as viable cells at 15 uM incubated for 96 hrs by Annexin V-FITC/7-AAD staining based flow cytometric analysis (reference value: 99.2%); assay type: functional; details: read-out: Activity
[26] = tested on: SJSA-1; test: Induction of apoptosis in human SJSA-1 cells assessed as viable cells at 22.5 uM incubated for 96 hrs by Annexin V-FITC/7-AAD staining based flow cytometric analysis (reference value: 99.2%); assay type: functional; details: read-out: Activity
[27] = tested on: SJSA-1; test: Induction of apoptosis in human SJSA-1 cells assessed as late apoptotic cells at 22.5 uM incubated for 96 hrs by Annexin V-FITC/7-AAD staining based flow cytometric analysis (reference value: 0.6%); assay type: functional
[28] = tested on: SJSA-1; test: Induction of cell cycle arrest in human SJSA-1 cells assessed as accumulation of cells at S phase at 22.5 uM incubated for 96 hrs by RNaseA/PI staining based flow cytometry analysis (reference value: 25.88 %); assay type: functional
[29] = tested on: SJSA-1; test: Induction of apoptosis in human SJSA-1 cells assessed as early apoptotic cells at 22.5 uM incubated for 96 hrs by Annexin V-FITC/7-AAD staining based flow cytometric analysis (reference value: 0.3%); assay type: functional
[30] = tested on: SJSA-1; test: Induction of cell cycle arrest in human SJSA-1 cells assessed as accumulation of cells at G0/G1 phase at 15 uM incubated for 96 hrs by RNaseA/PI staining based flow cytometry analysis (reference value: 57.09 %); assay type: functional
[31] = tested on: SJSA-1; test: Induction of cell death in human SJSA-1 cells assessed as reduction in cell growth at 1.5 times IC50 incubated for 96 hrs by bright field microscopic analysis; assay type: functional, cell-based; outline: as §2
[32] = tested on: SJSA-1; test: Induction of cell cycle arrest in human SJSA-1 cells assessed as accumulation of cells at G0/G1 phase at 22.5 uM incubated for 96 hrs by RNaseA/PI staining based flow cytometry analysis (reference value: 57.09 %); assay type: functional

- IC50 [1]: 11.4 µM
- IC50 [2]: 18.8 µM
- IC50 [3]: 9.7 µM
- IC50 [19]: 10.7 µM
SMILES: O=C(Nc1cccc(-n2ccc(-c3ccccc3)n2)c1)C1=NN(c2ccc(Cl)cc2)C2(C(=O)Nc3cc(Cl)ccc32)C1c1cccc(O)c1 (stereo not drawn)
- Activity [4]: 74.89%
- Activity [5]: 4.27%
- viability at 15 µM [6]: 65.3%
- Activity [7]: 8.94%
- Activity [8]: 19.1%
- Activity [9]: 16.17%
- Activity [10]: 14.4%
- viability at 10 µM [11]: 90.5%
- Activity [12]: Active
- Activity [13]: 3.91%
- Activity [14]: Non-Toxic
- Activity [15]: 5.2%
- Activity [16]: 91.82%
- Activity [17]: Active
- Activity [18]: 52%
- Activity [20]: 4.1%

- IC50 [2]: 37.2 µM
SMILES: O=C(NCC1(O)CCC1)C1=NN(c2ccc(Cl)cc2)C2(C(=O)Nc3cc(Cl)ccc32)C1c1cccc(O)c1 (stereo not drawn)

- IC50 [1]: 11.5 µM
- IC50 [2]: 20.9 µM
- IC50 [3]: 12.4 µM
- IC50 [19]: 17.4 µM
SMILES: O=C(Nc1cccc(-n2cccn2)c1)C1=NN(c2ccc(Cl)cc2)C2(C(=O)Nc3cc(Cl)ccc32)C1c1cccc(O)c1 (stereo not drawn)

- IC50 [1]: 10.7 µM
- IC50 [2]: 18 µM
- IC50 [3]: 15.6 µM
- IC50 [19]: 15.6 µM
SMILES: CCOC(=O)C1=NN(c2ccc(Cl)cc2)C2(C(=O)Nc3cc(Cl)ccc32)C1c1cccc(Cl)c1F (stereo not drawn)
- Activity [21]: 11.01%
- Activity [22]: 6.67%
- Activity [23]: 21.48%
- Activity [24]: 24%
- viability at 15 µM [25]: 98.6%
- viability at 22.5 µM [26]: 92.7%
- Activity [27]: 4.3%
- Activity [28]: 11.13%
- Activity [29]: 2.9%
- Activity [30]: 67.51%
- Activity [18]: 13%
- Activity [31]: Active
- Activity [32]: 82.19%

- IC50 [2]: 27.2 µM
- IC50 [3]: 14.3 µM
SMILES: O=C(Nc1ccc(O)cc1)C1=NN(c2ccc(Cl)cc2)C2(C(=O)Nc3cc(Cl)ccc32)C1c1cccc(O)c1 (stereo not drawn)

Second part, the molecule before the results:

SMILES: CCOC(=O)C1=NN(C2CCCCC2)C2(C(=O)Nc3cc(Cl)ccc32)C1c1cccc(F)c1 (stereo not drawn)
- IC50 [1]: 13.1 µM
- IC50 [2]: 27.5 µM

SMILES: CCOC(=O)C1=NN(C(C)(C)C)C2(C(=O)Nc3cc(Cl)ccc32)C1c1ccc(Cl)cc1 (stereo not drawn)
- IC50 [2]: 30.2 µM

SMILES: CCOC(=O)C1=NN(C2CCCCC2)C2(C(=O)Nc3cc(Cl)ccc32)C1c1ccc(F)cc1 (stereo not drawn)
- IC50 [2]: 31.7 µM
- IC50 [3]: 20.2 µM

SMILES: CC(C)(C)N1N=C(C(=O)NCCc2ccc(O)cc2)C(c2cccc(Cl)c2F)C12C(=O)Nc1cc(Cl)ccc12 (stereo not drawn)
- IC50 [2]: 30.2 µM

SMILES: CC(C)(C)N1N=C(C(=O)NCCO)C(c2cccc(Cl)c2F)C12C(=O)Nc1cc(Cl)ccc12 (stereo not drawn)
- IC50 [2]: > 50 µM

SMILES: CC(C)(C)N1N=C(C(=O)O)C(c2cccc(Cl)c2F)C12C(=O)Nc1cc(Cl)ccc12 (stereo not drawn)
- IC50 [2]: > 100 µM

SMILES: CCOC(=O)C1=NN(C(C)(C)C)C2(C(=O)Nc3cc(Cl)ccc32)C1c1ccc(F)cc1 (stereo not drawn)
- IC50 [2]: 49.9 µM
